Only some compounds are listed: those with a hit (about 1.4% of all), similar ones and a draw of the others.
Efflux pump mplx = inhibitors of Candida antifungal efflux pumps expressed in yeast; S. cerevisiae Candida pump triplex, Nile Red efflux; 330,000 tested, 0.44% active; inhibition, % at 10 µM; AID 485275;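 active = plate passing quality check with inhibition over a set limit, or well fluorescence over plate mean plus 4 SD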;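 also: Nile Red retained in pooled yeast measured as flow cytometry median fluorescence; 0% = buffer negative control and 100% = Enniatin B positive control; higher means more Nile Red kept so more efflux inhibition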
IDE inh = inhibitors of human insulin-degrading enzyme in cells. P14735. HEK cells, FAbetaB cleavage, fluorescence polarization. inhibition, % at 5.59 µM. 320,000 tested, 0.41% active;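 active = percent inhibition above the average of all tested compounds plus 3 SD, set per screening campaign, cut at about 16% in these data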;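 also: IDE supplied by intact live HEK cells; FP after avidin binding of uncleaved biotin substrate so inhibition keeps polarization high; 0% = DMSO wells and 100% = 60 µM reference IDE inhibitor Ii1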
Target sequence (P14735 whole entry, looked up): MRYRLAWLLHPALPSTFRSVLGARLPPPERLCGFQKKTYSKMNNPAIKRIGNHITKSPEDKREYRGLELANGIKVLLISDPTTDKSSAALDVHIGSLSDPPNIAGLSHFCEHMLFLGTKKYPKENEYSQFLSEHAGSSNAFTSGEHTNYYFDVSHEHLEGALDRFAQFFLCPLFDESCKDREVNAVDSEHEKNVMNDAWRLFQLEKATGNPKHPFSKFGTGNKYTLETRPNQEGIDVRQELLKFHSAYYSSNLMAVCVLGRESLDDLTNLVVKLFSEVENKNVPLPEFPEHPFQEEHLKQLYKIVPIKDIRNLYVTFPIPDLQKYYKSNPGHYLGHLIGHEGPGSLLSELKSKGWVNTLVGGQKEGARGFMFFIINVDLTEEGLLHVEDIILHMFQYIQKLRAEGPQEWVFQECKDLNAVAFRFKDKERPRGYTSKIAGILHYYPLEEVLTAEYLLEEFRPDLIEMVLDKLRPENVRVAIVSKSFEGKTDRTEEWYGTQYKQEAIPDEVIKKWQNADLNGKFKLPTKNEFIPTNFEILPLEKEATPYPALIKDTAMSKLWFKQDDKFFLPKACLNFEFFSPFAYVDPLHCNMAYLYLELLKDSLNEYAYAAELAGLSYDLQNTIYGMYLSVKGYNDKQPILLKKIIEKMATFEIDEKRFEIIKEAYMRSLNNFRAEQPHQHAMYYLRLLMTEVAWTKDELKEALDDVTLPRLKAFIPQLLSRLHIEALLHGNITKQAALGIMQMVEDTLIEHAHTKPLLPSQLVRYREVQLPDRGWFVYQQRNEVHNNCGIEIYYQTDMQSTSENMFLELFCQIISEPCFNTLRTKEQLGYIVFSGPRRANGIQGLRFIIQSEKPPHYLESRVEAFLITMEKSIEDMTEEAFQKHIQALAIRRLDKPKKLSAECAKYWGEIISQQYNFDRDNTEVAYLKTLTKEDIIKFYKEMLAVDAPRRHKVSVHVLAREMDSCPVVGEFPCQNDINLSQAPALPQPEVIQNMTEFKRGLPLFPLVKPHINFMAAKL
HDAC3 inhib = inhibitors of human histone deacetylase 3. inhibition, % at 8.3 µM. AID 2718. 320,000 tested, 0.15% active. O15379. recombinant HDAC3, fluorogenic peptide/trypsin coupled, fluorescence; in the data active = inhibition above about 26%, passing the limit was not always enough
IDE cell activ = boosts human insulin-degrading enzyme activity in HEK cells; 340,000 tested, 0.073% active; P14735; activation, % at 5.96 µM; AID 493087; FAbeta-B cleavage, fluorescence polarization; 0% vehicle, 100% cell-free pure enzyme wells;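 active = activation above the mean of all tested compounds plus 3 SD, set per screening campaign, cut at about 17% in these data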
Tb MetRS inh = Trypanosoma brucei MetRS inhibition. purified T. brucei MetRS, ATP depletion, Kinase-Glo luminescence. inhibition, % at 11.9 µM. 360,000 tested, 0.4% active. AID 624268;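 active = inhibition above a per-plate cutoff of the control wells' mean inhibition plus 3 SD, cut at about 5.5% in these data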;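 also: 0% = DMSO wells median and 100% = median of wells with control inhibitor compound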
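Material: parasite MetRS enzyme / Replication: singlicate, one well per compound / Signal: luminescence of leftover ATP / Schedule: 2 h aminoacylation at 25 °C after 15 min preincubation / Medium: HEPES-MgCl2-KCl buffer plus DTT, spermine, BSA, pyrophosphatase / Doses: 11.9 µM single point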
Yeast superoxide = yeast age-related superoxide inhibition as caloric restriction mimetic; S. cerevisiae aged cells, superoxide DHE fluorescence; hits give low values; superoxide response (% of plate mean), % at 10 µM; 330,000 tested, 0.18% active;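 active = superoxide response under a set limit, about three screen SD below normal, cut at about 65% in these data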;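 also: yeast aged for seven days with compound at 30 °C before DHE staining; 100% = average MFI of all compound-treated wells on the plate with controls excluded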
Cmpd fluor yeast = flagged as fluorescent in efflux inhibitor counter-screen | shares compounds with Efflux pump mplx | S. cerevisiae AD/pABC3, compound fluorescence, flow cytometry | 1,700 tested, 4% active | fluorescence ratio to DMSO, % at 10 µM;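 active = fluorescence ratio to DMSO above its plate's cutoff, the plate mean ratio plus 5 SD, cut at about 210% in these data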;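 also: unstained yeast with no Nile Red so the signal is compound autofluorescence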
Mdr1 pump inh = Candida Mdr1 efflux pump inhibition; inhibition, % at 10 µM; shares compounds with Efflux pump mplx; AID 588518; S. cerevisiae AD/CaMDR1, Nile Red efflux, flow cytometry; 1,700 tested, 1% active; in the data active = inhibition above about 26%;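 also: 0% = DMSO vehicle and 100% = reference inhibitor; higher means more Nile Red retained so more efflux inhibition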
CaCdr2 efflux inh = inhibitors of Candida albicans Cdr2 efflux pump; 1,700 tested, 4% active; S. cerevisiae AD/CaCDR2, Nile Red retention, flow cytometry; Nile Red retention ratio vs DMSO, % at 10 µM; shares compounds with Efflux pump mplx; in the data active = Nile Red retention ratio vs DMSO above about 190%;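 also: higher ratio means more blocking of Cdr2 efflux of the dye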
CaCdr1 efflux inh = blocks the Candida albicans Cdr1 efflux pump in yeast. shares compounds with Efflux pump mplx. S. cerevisiae AD/CaCDR1, Nile Red efflux, flow cytometry. inhibition, % at 10 µM. 1,700 tested, 1% active;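 active = inhibition above the screen-wide mean plus twice its standard deviation, cut at about 32% in these data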
Active calls of the source: *; ? = inconclusive; . = not tested or not shown.

SMILES	Efflux pump mplx	IDE inh	HDAC3 inhib	IDE cell activ	Tb MetRS inh	Yeast superoxide	Cmpd fluor yeast	Mdr1 pump inh	CaCdr2 efflux inh	CaCdr1 efflux inh
NC1=NC[C@@H](Cc2ccc(O)cc2)N1CCCCC1CCCCC1	1.0*	-3.2	3.3	1.5	-0.1	103.8	111.1	-0.2	116.4	-0.1
COc1ccc2[nH]c(=O)c(CN(CC3CCCO3)C(=O)Nc3ccc(F)cc3)cc2c1 (stereo unspecified)	.	.	.	1.9	0.1	.	.	.	.	.
Cc1ncc(C(=O)O)c(C(=O)O)c1N	5.5*	-1.9	-4.2	2.1	-0.5	97.5	114.6	-0.3	108.3	0.1
Cc1cccc(NC(=O)c2ccccc2O)c1C	0.0	-0.6	0.5	1.1	-0.7	77.9	.	.	.	.
C[C@H](CO)N1C[C@H](C)[C@H](CN(C)C)Oc2ccc(NS(=O)(=O)c3ccc(F)cc3)cc2CC1=O	-0.2	-0.2	-4.4	4.0	-0.4	103.0	.	.	.	.
O=C1CCCc2c1[nH]c1ccccc21	0.1	-0.3	0.1	2.0	-0.4	106.9	.	.	.	.
O=C(CCCNC(=O)/C(=C\c1ccc(F)cc1)NC(=O)c1ccccc1)OCc1ccccc1	0.0	0.9	1.8	7.4	-0.7	90.5	.	.	.	.
CCn1ncc(/C=N\NC(=O)COc2cc(C)cc(C)c2)c1C	12.6*	4.5	-0.6	-3.4	-0.1	106.3	101.8	-0.3	103.6	0.0
CC(Nc1nc(-c2ccccc2)nc2ccccc12)c1ccccc1 (stereo unspecified)	1.9*	2.8	1.7	4.1	-0.5	121.7	100.0	-0.1	106.3	-0.1
COc1ccccc1/C=C/C(=O)NCC(=O)N=Nc1c(O)[nH]c2ccccc12	0.6	2.6	-1.3	-8.4	-0.1	104.4	.	.	.	.
c1ccc(-c2nc(SCc3nc4ccccc4[nH]3)c3oc4ccccc4c3n2)cc1	-0.1	-3.8	1.9	2.4	-0.4	101.0	.	.	.	.
O=C(NCC(c1ccco1)N1CCOCC1)C1CCCCC1 (stereo unspecified)	0.0	3.5	?	4.0	-0.3	98.0	.	.	.	.
CN(CCN1CCOCC1)Cc1nc(-c2ccc(Cl)cc2)no1	-0.1	2.0	.	3.4	0.4	91.6	.	.	.	.
Cc1onc(-c2c(F)cccc2Cl)c1C(=O)NC(=S)NC1CCS(=O)(=O)C1 (stereo unspecified)	6.5*	-1.6	-1.9	-3.8	0.6	98.1	92.1	-0.2	112.0	-0.1
CC(=O)c1c(N2CCN(C)CC2)[nH]c(-c2ccccc2)nc1=S	1.5*	2.5	-5.4	-3.8	-0.2	107.0	103.4	-0.1	152.2	0.0
CC(=O)Nc1ccc(C)c(NS(=O)(=O)c2cccc(C(F)(F)F)c2)c1	0.0	-0.2	-3.3	0.3	-0.4	104.4	.	.	.	.
C/C(=N\NC(=O)CSCc1ccc([N+](=O)[O-])cc1)c1cccc(Br)c1	-0.1	-0.5	4.6	0.3	0.9	101.8	.	.	.	.
O=C1CC(=C(c2ccccc2)c2ccccc2)C(=O)N1CCCN1CCN(c2cccc(Cl)c2)CC1	0.3	-0.7	5.9	5.7	-0.5	96.8	.	.	.	.
CCOC(=O)c1c(O)c2cccc3c2n(c1=O)CC3	0.0	6.1	1.9	3.0	-0.2	104.1	100.0	-0.1	94.0	0.0
NC(=O)C1c2ccccc2Oc2ccccc21	4.9*	3.0	-4.8	2.6	-0.6	100.0	98.9	-0.4	100.1	-0.1
COCCn1c(=S)[nH]c2sc3c(c2c1=O)CCCC3	1.1*	-1.3	1.6	2.7	0.0	108.8	86.9	-0.3	89.3	-0.1
O=C1N=c2ccccc2=C1c1sc(NS(=O)(=O)Cc2ccccc2)nc1O	0.7*	-0.2	-0.7	-1.8	0.6	116.7	96.6	0.4	94.0	0.0
COc1ccc(Cl)cc1C(=O)O/N=C(\N)c1ccc(Cl)cc1	6.5*	-7.1	1.5	-2.2	0.3	91.6	113.5	-0.3	110.3	-0.1
CCc1cc2c(N=Nc3c(O)[nH]c4ccccc34)ncnc2s1	0.0	-1.6	-3.3	0.5	-0.7	92.9	.	.	.	.
CCOC(=O)N1CCN(C(=O)C[C@@H]2C[C@@]3(C(=O)OCC)CCCC=C3N(Cc3ccco3)C2=O)CC1	.	.	.	.	-1.7	.	.	.	.	.
SMILES	Efflux pump mplx	IDE inh	HDAC3 inhib	IDE cell activ	Tb MetRS inh	Yeast superoxide	Cmpd fluor yeast	Mdr1 pump inh	CaCdr2 efflux inh	CaCdr1 efflux inh
Cc1cc(C)cc(NC(=O)c2ccc(NC3=NC4CS(=O)(=O)CC4S3)cc2)c1 (stereo unspecified)	0.9*	5.4	.	4.2	-1.4	106.7	83.3	-0.2	95.4	-0.3
CC1Cc2cc(S(=O)(=O)NCc3ccccc3)ccc2N1C(=O)C1CCC1 (stereo unspecified)	0.0	-11.6	-2.6	0.9	0.5	84.9	100.3	-0.4	105.1	-0.1
COc1cccc(C#CC2=CC(=O)CC(C)(C)C2)c1	.	.	.	.	-0.5	.	.	.	.	.
Cn1cc(Br)c(C(=O)Nc2sc3c(c2C#N)CCC3)n1	-0.1	-2.6	-9.4	.	-0.1	111.3	105.6	-0.5	112.4	0.1
Cc1nc2ccccc2n2c(O)c(CC(=O)O)cc12	0.5*	8.8	4.1	-14.7	0.4	90.7	100.0	-0.3	94.0	0.0
CN1CCN(C(=O)/C=C/c2ccc([N+](=O)[O-])cc2)CC1	12.4*	-4.7	3.8	4.1	-0.2	130.1	98.2	-0.1	89.3	-0.1
NC(=O)c1cc(-c2ccccc2)nc2ccc(Br)cc12	0.5	2.0	-11.5	.	3.0	74.4	90.8	-0.1	97.5	-0.2
CCOC(=O)C1NN=C(C(=O)c2ccccc2)C1c1ccc(OC)cc1 (stereo unspecified)	1.4*	7.8	3.5	.	0.1	96.8	100.3	-0.3	111.6	0.0
CC(/C=C1\SC(=S)N(CCC(=O)Nc2ccccc2O)C1=O)=C\c1ccccc1	-0.1	-1.4	-5.0	2.2	-0.1	106.6	.	.	.	.
Cc1ccc2nc(C(Cl)(Cl)Cl)nc(N/N=C/c3ccncc3)c2c1	0.4*	0.7	-6.8	5.2	-0.5	100.8	104.6	0.2	101.8	0.0
O=C(N/N=C\c1cc(Cl)ccc1O)c1ccc(S(=O)(=O)N2CCCCC2)cc1	-0.1	5.9	1.6	-5.6	-1.3	93.8	.	.	.	.
COc1ccc(C(=O)Nc2sc3c(c2C#N)CCN(C(C)=O)C3)cc1	0.8*	2.9	-0.4	3.1	0.1	116.4	98.9	-0.2	89.9	0.0
